Data taken from ChEMBL document CHEMBL2069248, “Synthesis and biological evaluation of a fluorescent analog of phenytoin as a potential inhibitor of neuropathic pain and imaging agent” (Bioorg Med Chem, 2012).
Activity calls are given as the source filed them.

What was measured:
[1] = organism: Rattus norvegicus; assay: Displacement of [3H]BTX-B from VGSC site 2 in rat forebrain membranes at 40 uM incubated at 37 degC for 60 mins; assay type: cell membranes; details: Brain, Membrane
[2] = test system: Rattus norvegicus; assay: Antinociceptive effect in Sprague-Dawley rat model of sciatic nerve constriction-induced neuropathic pain model assessed as reduction in threshold to von Frey filaments applied to affected hind paw at 50 mg/kg, sc measured 2 hrs post dose; assay type: functional, organism-based; design: dose 50 mg/kg
In short: (§1)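 Adult female Sprague-Dawley rats (150 g at start) with unilateral sciatic nerve ligation; only animals with significant allodynia were used. Drug dissolved in DMSO and diluted in PEG400 to a 200 mg/ml stock, then diluted in PEG400/PBS and given subcutaneously. Von Frey withdrawal threshold measured by the up-and-down method 2 h post-dose. n = 5 per group, vehicle controls; one-way ANOVA with Tukey post hoc tests.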

[3] = target: Sodium channel protein type 2 subunit alpha (Homo sapiens) (UniProt Q99250); assay: Inhibition of human NaV1.2 expressed in HEK293 cells at 10 uM using sodium currents elicited through depolarizing step from holding potential of -100 mV to +10 mV for 25 ms at 15 s intervals by whole cell patch clamp method; assay type: cell-based
Chain of Sodium channel protein type 2 subunit alpha (Homo sapiens) (Q99250 whole entry, looked up, the tested form may be a part): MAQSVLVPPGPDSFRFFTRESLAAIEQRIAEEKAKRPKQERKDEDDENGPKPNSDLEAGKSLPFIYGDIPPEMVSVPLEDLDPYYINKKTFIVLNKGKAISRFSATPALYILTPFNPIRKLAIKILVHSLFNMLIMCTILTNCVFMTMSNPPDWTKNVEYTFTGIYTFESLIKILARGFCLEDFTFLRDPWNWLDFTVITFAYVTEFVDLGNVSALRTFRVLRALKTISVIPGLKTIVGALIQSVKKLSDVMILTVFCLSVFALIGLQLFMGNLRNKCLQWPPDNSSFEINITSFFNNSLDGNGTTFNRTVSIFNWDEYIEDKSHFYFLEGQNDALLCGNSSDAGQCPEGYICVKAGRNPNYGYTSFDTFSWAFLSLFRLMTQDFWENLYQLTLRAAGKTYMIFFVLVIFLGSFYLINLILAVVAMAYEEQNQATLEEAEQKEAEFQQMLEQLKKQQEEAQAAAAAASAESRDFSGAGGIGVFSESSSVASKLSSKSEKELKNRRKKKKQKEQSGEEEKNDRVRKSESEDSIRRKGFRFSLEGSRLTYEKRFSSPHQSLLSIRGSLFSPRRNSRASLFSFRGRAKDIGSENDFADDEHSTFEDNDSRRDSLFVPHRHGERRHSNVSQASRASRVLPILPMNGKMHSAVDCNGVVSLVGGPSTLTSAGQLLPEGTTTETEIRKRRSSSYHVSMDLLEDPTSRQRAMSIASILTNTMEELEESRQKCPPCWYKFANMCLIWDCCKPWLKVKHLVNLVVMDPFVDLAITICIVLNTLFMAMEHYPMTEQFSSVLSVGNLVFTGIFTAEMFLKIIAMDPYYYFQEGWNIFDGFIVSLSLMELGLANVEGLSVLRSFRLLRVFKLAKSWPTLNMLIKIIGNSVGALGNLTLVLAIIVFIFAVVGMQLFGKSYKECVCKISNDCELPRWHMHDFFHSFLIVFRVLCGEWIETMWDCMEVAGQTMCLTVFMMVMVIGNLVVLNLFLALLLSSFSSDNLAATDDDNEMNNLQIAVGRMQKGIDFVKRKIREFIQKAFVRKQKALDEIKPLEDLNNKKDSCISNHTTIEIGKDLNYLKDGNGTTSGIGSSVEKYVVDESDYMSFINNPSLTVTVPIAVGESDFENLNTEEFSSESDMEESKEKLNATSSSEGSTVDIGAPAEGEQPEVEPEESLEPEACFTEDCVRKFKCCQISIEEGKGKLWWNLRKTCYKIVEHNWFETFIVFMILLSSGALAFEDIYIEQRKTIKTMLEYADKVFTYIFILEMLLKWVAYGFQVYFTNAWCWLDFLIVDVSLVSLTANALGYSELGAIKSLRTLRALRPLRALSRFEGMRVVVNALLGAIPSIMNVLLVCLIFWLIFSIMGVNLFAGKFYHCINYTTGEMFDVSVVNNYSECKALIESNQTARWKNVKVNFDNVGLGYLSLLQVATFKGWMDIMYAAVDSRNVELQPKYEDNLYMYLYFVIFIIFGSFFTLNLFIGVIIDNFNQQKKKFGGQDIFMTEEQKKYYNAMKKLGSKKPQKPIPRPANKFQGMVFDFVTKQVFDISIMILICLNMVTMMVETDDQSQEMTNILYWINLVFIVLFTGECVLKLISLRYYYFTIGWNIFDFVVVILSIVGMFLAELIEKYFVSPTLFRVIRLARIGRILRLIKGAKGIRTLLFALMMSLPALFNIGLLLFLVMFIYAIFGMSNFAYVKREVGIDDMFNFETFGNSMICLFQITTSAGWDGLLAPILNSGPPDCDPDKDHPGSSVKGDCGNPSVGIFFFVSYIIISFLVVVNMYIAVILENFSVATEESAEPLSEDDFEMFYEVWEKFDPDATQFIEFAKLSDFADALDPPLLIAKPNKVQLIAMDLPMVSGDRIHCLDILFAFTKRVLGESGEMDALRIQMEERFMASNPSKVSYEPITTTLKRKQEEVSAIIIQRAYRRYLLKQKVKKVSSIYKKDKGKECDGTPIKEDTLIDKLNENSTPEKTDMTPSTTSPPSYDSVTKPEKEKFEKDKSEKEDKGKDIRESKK
In short: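 HEK293 cells stably expressing hNav1.2 were studied by whole-cell patch clamp at 20–22 °C with at least 75% series resistance compensation. Compound came from a 100 mM DMSO stock diluted in perfusion solution (final DMSO at most 0.1%). It was applied after a 3 min control period until current reached steady state. Result expressed as mean percent block ± SEM.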

[4] = test system: Rattus norvegicus; assay: Antinociceptive effect in Sprague-Dawley rat model of sciatic nerve constriction-induced neuropathic pain model assessed as reduction in threshold to von Frey filaments applied to affected hind paw at 100 mg/kg, sc measured 2 hrs post dose; assay type: functional, organism-based; design: dose 100 mg/kg; in short: as §1
[5] = Drug localization in Sprague-Dawley rat dorsal root ganglions at 100 uM using dansylated compound by two photon confocal microscopy; assay type: ADME, tissue-based, Dorsal root ganglion
[6] = test system: Rattus norvegicus; assay: Anticonvulsant effect in Sprague-Dawley rat epileptic model assessed as increase in seizure thresholds at 50 mg/kg, po dosed before seizure induction by subcutaneous metrazol seizure threshold test; assay type: functional, organism-based; design: dose 50 mg/kg
In short: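 Rats pretreated orally with 50 mg/kg of test compound, then seizures induced by subcutaneous Metrazol (scMET) injection; testing done through the NINDS anticonvulsant screening program.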

[7] = test system: Rattus norvegicus; assay: Anticonvulsant effect in Sprague-Dawley rat epileptic model assessed as increase in seizure thresholds at 50 mg/kg, po dosed before seizure induction by maximal electroshock test; assay type: functional, organism-based; design: dose 50 mg/kg
[8] = test system: Rattus norvegicus; assay: Antinociceptive effect in Sprague-Dawley rat model of sciatic nerve constriction-induced neuropathic pain model assessed as […] to von Frey filaments applied to affected hind paw at 30 mg/kg, sc measured 2 hrs post dose; assay type: functional, organism-based; design: dose 30 mg/kg

SMILES	inhibition [1]	further results
CCCCCCCC(O)(c1cccc(Cl)c1)c1ccc(F)c(F)c1 (centres undefined)	42%	–
O=C1NC(=O)C(CCCCCC2CC2)(c2cccc(Cl)c2)N1 (centres undefined)	87%	–
CCCCCCCC(O)(c1cccc(Cl)c1)c1ccc(C)cn1 (centres undefined)	41%	–
CC(C)=CCCC(C)CCC(O)(C(N)=O)c1cccc(Cl)c1 (centres undefined)	40%	–
CCCCCCCC1(c2cccc(Cl)c2)NC(=O)NC1=O (centres undefined)	70%	Activity [2]: Active; inhibition [3]: 31%; Activity [4]: Active
CCCCCCCC1(c2cccc(Cl)c2)OC(C)(C)OC1=O (centres undefined)	27%	–
C=CCCCCCC1(c2cccc(Cl)c2)NC(=O)N(CC=C)C1=O (centres undefined)	72%	–
CCCCCCCC1(c2cccc(Cl)c2)NC(=O)N(CC2CC2)C1=O (centres undefined)	78%	–
CCCCCCCC(O)(C(N)=O)c1cccc(Cl)c1 (centres undefined)	48%	–
CCCCCCCC(O)(c1cc(F)cc(F)c1)c1cccc(Cl)c1 (centres undefined)	35%	–
CN(C)c1cccc2c(S(=O)(=O)NCCCCCC3(c4cccc(Cl)c4)NC(=O)NC3=O)cccc12 (centres undefined)	86%	Drug uptake [5]: Active; Activity [2]: Active; inhibition [3]: 59%; Activity [6]: inactive; Activity [7]: inactive; Activity [4]: Active
C#C/C(=C\CCCCCC)c1cccc(Cl)c1	32%	–
CCCCCCCC(O)(c1cccc(Cl)c1)c1cccc(OC)c1 (centres undefined)	51%	–
O=C1NC(=O)C(c2ccccc2)(c2ccccc2)N1 [PHENYTOIN]	28%	Activity [6]: Active; Activity [7]: Active
CCCCCCCC1(c2cccc(Cl)c2)NC(=O)N(Cc2ccccc2)C1=O (centres undefined)	72%	–
C#CCN1C(=O)NC(CCCCCCC)(c2cccc(Cl)c2)C1=O (centres undefined)	57%	–
C=CCCCCCC1(c2cccc(Cl)c2)NC(=O)NC1=O (centres undefined)	79%	–

SMILES	inhibition [1]	further results
CCCCCCCC(O)(c1cccc(Cl)c1)c1cc(F)cc(OC)c1 (centres undefined)	56%	–
CCCCCCCC(O)(c1cccc(Cl)c1)c1cc(C(F)(F)F)cc(C(F)(F)F)c1 (centres undefined)	8%	–
O=C1NC(=O)C(CCCOCc2ccccc2)(c2cccc(Cl)c2)N1 (centres undefined)	71%	–
CCCCCCCC1(c2cccc(Cl)c2)NC(=O)N(CCc2ccccc2)C1=O (centres undefined)	17%	–
C=CCCCCCC(O)(C(N)=O)c1cccc(Cl)c1 (centres undefined)	86%	–
C#CC(O)(CCCCCCC)c1cccc(Cl)c1 (centres undefined)	78%	–
CCCCCCCC1(c2cccc(Cl)c2)NC(=S)NC1=O (centres undefined)	67%	–
CCCCCCCC(O)(c1cccc(Cl)c1)c1ccccn1 (centres undefined)	28%	–
O=C1NC(=O)C(CCCCCC2CO2)(c2cccc(Cl)c2)N1 (centres undefined)	28%	–
CC(C)=CCC/C(C)=C/CC(O)(C(N)=O)c1cccc(Cl)c1 (centres undefined)	84%	–
C=CCN1C(=O)NC(CCCCCCC)(c2cccc(Cl)c2)C1=O (centres undefined)	83%	–
CCCCCCCC1(c2cccc(Cl)c2)NC(=O)N(Cc2cccc(F)c2)C1=O (centres undefined)	71%	–
NCC1(CC(=O)O)CCCCC1	–	Activity [8]: Active
CCCCCCCC1(c2cccc(Cl)c2)NC(SC)=NC1=O (centres undefined)	51%	–
NC(=O)C(O)(CCCCOCc1ccccc1)c1cccc(Cl)c1 (centres undefined)	52%	–
CCCCCCCC1(c2cccc(Cl)c2)C(=O)N=C(SC)N1C (centres undefined)	18%	–
